Cytotoxicity data for 96 compounds are collected here from ChEMBL document CHEMBL4513216, “Probing the Open Global Health Chemical Diversity Library for Multistage-Active Starting Points for Next-Generation Antimalarials” (ACS Infect Dis, 2020).

Molecules are shown by their SMILES.

The data set is described as follows: Toxicity liver stage against HepG2, at 10uM. To be noted: human, HepG2-A16-CD81EGFP cells; read-out: INHIBITION
The data set is classed as cell-based. Further details: test concentration 10 uM, cell line HepG2-A16-CD81EGFP. The essentials: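 Uninfected HepG2-A16-CD81EGFP cells, 3 × 10^3 per well, 1536-well, plated on prespotted compound at 10 μM final, parasite-free screening media added to match infected plates; puromycin 10 μM positive, DMSO 0.5% negative; run in parallel with 48 h PbLuc assay at 37 °C, 5% CO2; viability by CellTiter-Glo luminescence, normalized to controls.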
As for `Cc1ccc(CN2C[C@@H]3C[C@H](C(=O)NCc4cccnc4)[C@H](C2)O3)o1`, the cytotoxicity at 10 µM is 3.82%.

With `CS(=O)(=O)c1nccn1Cc1ccc(C(N)=O)cc1`, the cytotoxicity at 10 µM is 6.77%.

As to `CN(C)c1ccc(C(=O)N2CCCCC2CC(N)=O)c(F)c1` (stereo unspecified), the cytotoxicity at 10 µM amounted to 7.12%.

As for `O=C(c1cc(Cl)c2c(c1)OCO2)N1CCN(c2cnccn2)CC1`, the cytotoxicity at 10 µM is 6.76%.

With `Cn1cc(S(=O)(=O)NCCc2nnc3ccccn23)cn1`, the cytotoxicity at 10 µM was 8.43%.

In the case of `COc1cc(OC)cc(-n2ccnc2-c2cc3n(n2)CCNC3)c1`, the cytotoxicity at 10 µM was -12.2%.

With `CSc1cccc(CN(C)C(=O)Cn2ncc(N3CCCC3)cc2=O)c1`, the cytotoxicity at 10 µM is -2.01%.

Turning to `Cc1ccnc(C2CCN(S(=O)(=O)c3cn(C)cn3)CC2)n1`, the cytotoxicity at 10 µM worked out at 3.24%.

`CCCn1cc(C(=O)NC2CCC(n3cnnc3)CC2)c(C)n1` (stereo unspecified): the cytotoxicity at 10 µM was found to be 0.642%.

As for `CS(=O)(=O)N1CCC2(CC1)CC(CC(=O)N1CCCC1)c1ccccc12` (stereo unspecified), the cytotoxicity at 10 µM is -0.748%.

Consider `Cc1cc(C)cc(C(=O)Nc2cn[nH]c2)c1`, for which the cytotoxicity at 10 µM was -6.57%.

Turning to `CN(C(=O)NCc1nccn1CCc1ccccc1)C1CCC1`, the cytotoxicity at 10 µM turned out to be 1.96%.

As for `Cn1c(CCCNc2nccnc2C#N)nc2ccccc21`, the cytotoxicity at 10 µM is -8.98%.

Take `CCCN1CCCC1c1ccc(C(=O)N2CCOCC2)s1` (stereo unspecified): the cytotoxicity at 10 µM was -146%.

Regarding `COCCN(CCOC)C(=O)Nc1cc(C(F)(F)F)c[nH]c1=O`, the cytotoxicity at 10 µM was -4.28%.

`CCc1nc2c(c(NCc3nc(-c4cccnc4)no3)n1)CCNCC2`: the cytotoxicity at 10 µM was 5.85%.

As to `O=C(Cn1cc(C2CC2)nn1)N(Cc1ccco1)CC1CCCO1` (stereo unspecified), the cytotoxicity at 10 µM came to 0.0636%.

For `Cc1cc(C(=O)NCC(O)CN2CCCC2=O)ccc1F` (stereo unspecified), the cytotoxicity at 10 µM amounted to 5.24%.

For the compound `Cc1cnc(CN2CCC(N(C)Cc3nnc(C)n3C)C2)cn1` (stereo unspecified), the cytotoxicity at 10 µM is -10.7%.

For the compound `c1cnn(Cc2nnc3n2CCCN(c2nccs2)C3)c1`, the cytotoxicity at 10 µM came out at 9.37%.

Take `Cn1cc(N2C(=O)C[C@@H]3[C@@H]2CCN3C(=O)c2ccco2)cn1`: the cytotoxicity at 10 µM was -107%.

As for `Cc1nc(NCc2ccc(F)cc2)cc(C(=O)N2CCOCC2)n1`, the cytotoxicity at 10 µM is -9.14%.

As for `Nc1cc(CCC2CN(Cc3cccc(C(=O)O)c3)CCO2)ccn1` (stereo unspecified), the cytotoxicity at 10 µM was -1.17%.

As to `N#CCSCCCN1CCCC(C(=O)N2CCCCCC2)C1` (stereo unspecified), the cytotoxicity at 10 µM stood at 4.01%.

As to `Cc1ccc(-c2nc(CN3CCOC(c4ccccc4)C3)cs2)o1` (stereo unspecified), the cytotoxicity at 10 µM is -8.11%.

As to `CC(C)=CCCC1(C)CCC(=O)N(CCc2csc(N)n2)C1` (stereo unspecified), the cytotoxicity at 10 µM is -4.27%.

With `CC(=O)N1CCC(c2ccnc(Nc3cnccn3)n2)C1` (stereo unspecified), the cytotoxicity at 10 µM was -0.182%.

In the case of `O=C(NCC1CCOCC1)[C@@H]1C[C@@H]2CCN(Cc3ccco3)C[C@H]2O1`, the cytotoxicity at 10 µM is -8.09%.

For `COc1ccc(C(=O)Nc2cccc(C(N)=O)c2)c(OC)n1`, the cytotoxicity at 10 µM is -9.2%.

With `CC(NC(=O)c1cccs1)C(=O)NCc1ccccn1` (stereo unspecified), the cytotoxicity at 10 µM was -12.3%.

For the compound `CCc1ccc(C(=O)N2CCC(Nc3ccc(C)nn3)CC2)o1`, the cytotoxicity at 10 µM is -11%.

Consider `CCCC(=O)N1CCCC(c2ccccn2)C1` (stereo unspecified), for which the cytotoxicity at 10 µM was determined as 0.0858%.

In the case of `COCC1c2nnn(C)c2CCN1C(=O)c1ccc(OC)c(F)c1` (stereo unspecified), the cytotoxicity at 10 µM was -105%.

On to `CC1CCCN(C(=O)c2ccn(COc3ccccc3)n2)C1` (stereo unspecified), for which the cytotoxicity at 10 µM came to 9.43%.

In the case of `N#CCCN(CC1CCOC1)Cn1ccc(-c2ccsc2)n1` (stereo unspecified), the cytotoxicity at 10 µM was -2.68%.

Take `COc1ncccc1CNC(=O)Nc1ccc(N(C)C)nc1`: the cytotoxicity at 10 µM was -4.38%.

Regarding `Cc1ccccc1S(=O)(=O)NC(=O)C1(c2ccccc2)CCC1`, the cytotoxicity at 10 µM was -6.9%.

`O=C(c1cc[nH]n1)N1CCCC(c2cccc(-n3ccnc3)n2)C1` (stereo unspecified): the cytotoxicity at 10 µM amounted to 6.88%.

`Cc1cc(C)n(C2CN(CC(=O)NCc3ccccn3)C2)n1`: the cytotoxicity at 10 µM is -2.92%.

In the case of `CC(C)N(CC(N)=O)Cc1csc(-c2ncccn2)n1`, the cytotoxicity at 10 µM came to 5.85%.

For the compound `Cc1cc(C2CCC2)nc(NCC(C)(C)CO)n1`, the cytotoxicity at 10 µM is -2.56%.

Consider `CN(Cc1ccco1)C(=O)C1CSCN1C(=O)C1CCC1` (stereo unspecified), for which the cytotoxicity at 10 µM was -13.2%.

Take `CC(C)n1cc(CN2CCCN(C(=O)CC3CCCO3)CC2)cn1` (stereo unspecified): the cytotoxicity at 10 µM is -12.4%.

As for `CCOc1ccnc(N2CCN(C(=O)CCc3cnn(C)c3)CC2)n1`, the cytotoxicity at 10 µM amounted to 7.58%.

In the case of `O=C(NCc1ccccc1F)Nc1ccn(CCN2CCOCC2)n1`, the cytotoxicity at 10 µM is -7.85%.

Regarding `O=c1c(=CS(=O)(=O)Nc2ccc(Br)cc2)[nH]c(=O)n2cccc12`, the cytotoxicity at 10 µM is -9.95%.

Take `O=C(NCc1nnc2n1C(C(=O)NC1CC1)CC2)c1ccc(Cl)cc1Cl` (stereo unspecified): the cytotoxicity at 10 µM turned out to be 5.06%.

Regarding `CN(Cc1ccc(N(C)C)cc1)C(=O)NCc1nnc2n1CCC2`, the cytotoxicity at 10 µM was -21%.

With `Cc1cccc(C2CCCN(C(=O)CN3CCCC3=O)C2)c1` (stereo unspecified), the cytotoxicity at 10 µM is -0.942%.

`Cc1ccc2c(n1)N(CC1CC1)CCN(Cc1ccco1)C2`: the cytotoxicity at 10 µM came to 2.75%.

With `CCOc1ccc(Br)cc1C1CCCCN1` (stereo unspecified), the cytotoxicity at 10 µM is 7.16%.

In the case of `CN(C)CCn1c(=O)oc2ccc(NC(=O)N3CCCCCC3)cc21`, the cytotoxicity at 10 µM was -3.59%.

As for `N[C@H]1CN(CCOc2ccc(F)cc2)C[C@@H]1C1CC1`, the cytotoxicity at 10 µM was -1.93%.

Regarding `CCC(=O)N1CCCC1c1csc(Nc2cnccn2)n1` (stereo unspecified), the cytotoxicity at 10 µM is -2.8%.

Regarding `CC(=O)c1ccc(C(=O)N(C)Cc2nc(-c3ccccn3)no2)s1`, the cytotoxicity at 10 µM amounted to 2.45%.

On to `O=C(NC[C@H]1OC[C@@H](NC2CCC(F)(F)CC2)[C@@H]1O)C1CC1`, for which the cytotoxicity at 10 µM is -1.39%.

As for `CO[C@H]1CC[C@H]2[C@H]1OCCN2C(=O)CC1=CCCCC1`, the cytotoxicity at 10 µM was 5.28%.

Take `CCS(=O)(=O)N1CC[C@@H]2[C@@H](CCC(=O)N2CCc2ccccc2)C1`: the cytotoxicity at 10 µM was 0.86%.

As to `CC(c1ccccn1)N(C)C(=O)NCCn1c(=O)oc2ccccc21` (stereo unspecified), the cytotoxicity at 10 µM was -6.37%.

Consider `CCc1c(C)[nH]c(C2(N)CCCC2)nc1=O`, for which the cytotoxicity at 10 µM was -0.327%.

Take `c1ccc2nc(NCC3(N4CCOCC4)CCSC3)cnc2c1` (stereo unspecified): the cytotoxicity at 10 µM is 12.7%.

For `Cn1ccnc1C1CCCN(C(=O)c2ccc3nccnc3c2)C1` (stereo unspecified), the cytotoxicity at 10 µM is 19.7%.

Turning to `CNc1nc(CNC(=O)Nc2ccc([S+](C)[O-])c(F)c2)cs1` (stereo unspecified), the cytotoxicity at 10 µM is -12.2%.

In the case of `CN(Cc1nnc(C2CC2)n1C)S(=O)(=O)c1ccccc1F`, the cytotoxicity at 10 µM came to 16.8%.

Regarding `CCn1cc(S(=O)(=O)N2CCN(S(=O)(=O)c3ccc(Br)s3)CC2)cn1`, the cytotoxicity at 10 µM stood at 6.24%.

With `Cn1ccc2ccc(C(=O)N3CCN(C(=O)OC(C)(C)C)CC3)cc21`, the cytotoxicity at 10 µM is 18.1%.

For `CN(C)S(=O)(=O)NC(=O)CC(c1ccccc1)C(F)(F)F` (stereo unspecified), the cytotoxicity at 10 µM was -39.5%.

Take `OC1COCCN(Cc2cccc(N3CCOCC3)c2)C1` (stereo unspecified): the cytotoxicity at 10 µM is -12.6%.

Regarding `CN(C)C(=O)COc1ccccc1CNC1CCc2ncnn2C1` (stereo unspecified), the cytotoxicity at 10 µM worked out at 5.38%.

`COc1ccc(F)cc1C(=O)N(C)[C@@H]1CC[C@@H](O)[C@@H]1O`: the cytotoxicity at 10 µM was 7.81%.

On to `CC1CCN(Cn2nc(-c3ccc(F)cc3)oc2=O)CC1`, for which the cytotoxicity at 10 µM was -2.55%.

For the compound `NC(=O)N1CCCC(C(=O)Nc2cccc(Cl)c2)C1` (stereo unspecified), the cytotoxicity at 10 µM was 8.16%.

Regarding `CC(C)N1[C@H](Cn2cncn2)C[C@@H]2CN(Cc3ccsc3)CC[C@@H]21`, the cytotoxicity at 10 µM is -117%.

In the case of `Cc1cc(C)n(CCCNC(=O)C2CCCO2)n1` (stereo unspecified), the cytotoxicity at 10 µM is -11.5%.

Take `O=C(O)CCN(Cc1ccc(F)c(F)c1)C(=O)C1CC1`: the cytotoxicity at 10 µM was 1.04%.

Turning to `Cc1ccc(OCCN(C)C(=O)NC(C)c2nncn2C)cc1` (stereo unspecified), the cytotoxicity at 10 µM is -9.77%.

With `c1ccc(-c2nc(CNC3CCc4ncnn4C3)cs2)cc1` (stereo unspecified), the cytotoxicity at 10 µM is -6.19%.

As for `NC(=O)C1CN(C(=O)Nc2ccccc2Oc2ccccc2Cl)CCO1` (stereo unspecified), the cytotoxicity at 10 µM is -10.5%.

For the compound `Cc1noc([C@H]2C[C@H]3OCC[C@H]3N(Cc3cccs3)C2)n1`, the cytotoxicity at 10 µM was -96.3%.

For the compound `COc1cccc(-c2ccc(CNC(=O)c3ccc(=O)n(C)c3)cc2)c1`, the cytotoxicity at 10 µM came out at 22.3%.

As to `COc1ccc(N2CCN(C(=O)CCc3n[nH]c(C)n3)CC2=O)cc1`, the cytotoxicity at 10 µM is -0.524%.

Consider `CCN1CCCCC1C(=O)N1CCC(OCCOC)CC1` (stereo unspecified), for which the cytotoxicity at 10 µM is -6.81%.

As to `CCNC(=O)NC(=O)C(C)Nc1ccccc1OCCOC` (stereo unspecified), the cytotoxicity at 10 µM stood at 4%.

On to `CCOc1cc(C)nc(N2CCN(C(=O)c3cc(C)on3)CC2)n1`, for which the cytotoxicity at 10 µM was -1.61%.

With `O=C1CCCN1c1cccc(CNCc2nc(C3CC3)no2)c1`, the cytotoxicity at 10 µM is -7.11%.

Turning to `CC(C)Nc1ccnc(N2Cc3cnc(C(C)(C)C)nc3C2)n1`, the cytotoxicity at 10 µM is 8.33%.

In the case of `Cn1cnc2c1CCN(Cc1noc(-c3ccccc3)n1)C2`, the cytotoxicity at 10 µM is -1.96%.

`c1cc(CN2CCOCC3(CCN(C4CCOCC4)C3)C2)ccn1` (stereo unspecified): the cytotoxicity at 10 µM was determined as 0.866%.

Regarding `c1ccc(CN2CCc3ncnc(-c4ccoc4)c3CC2)nc1`, the cytotoxicity at 10 µM was -79%.

Consider `CN1CCC2(CCN(CC3CCOCC3)CC2)C1=O`, for which the cytotoxicity at 10 µM turned out to be 6.77%.

Regarding `O=C(O)[C@@H]1OCC(=O)N(Cc2cccc(Cl)c2)[C@@H]1c1ccccc1`, the cytotoxicity at 10 µM is 3.94%.

With `CN1CCN(C2CCN(CC(O)c3ccccc3)CC2)C1=O` (stereo unspecified), the cytotoxicity at 10 µM was found to be 1.76%.

For `Cc1nc(C(=O)N2C[C@@H]3COC[C@]3(COCc3cccnc3)C2)cs1`, the cytotoxicity at 10 µM was -1.92%.

For `COC(C)C(=O)NS(=O)(=O)c1ccc(F)c(C(F)(F)F)c1` (stereo unspecified), the cytotoxicity at 10 µM is -4.04%.

For `C[C@]1(O)CN(Cc2ncccc2F)CC[C@@H]1Oc1cccc(F)c1`, the cytotoxicity at 10 µM is -2.11%.

As for `CN(C)C1CC2(CCN(C(=O)C3(C#N)CC3)CC2)c2ccccc21` (stereo unspecified), the cytotoxicity at 10 µM was -113%.
